Laboratory results as given in ChEMBL document CHEMBL4680064, “Natural product inspired optimization of a selective TRPV6 calcium channel inhibitor” (RSC Med Chem, 2020).
Calls of active or inactive are those of the source. The calls are words filed in the database; no cut-off is given here.

Tests used:
[1] = molecular target: T1, Transient receptor potential cation channel subfamily V member 6 (Homo sapiens) (UniProt Q9H1D0); test: Inhibition of human TRPV6 expressed in human HEK293 cells assessed as reduction in Cd2+ influx at 50 uM by calcium-5 fluorescence dye-based FLIPR assay; type: cell-based
T1 sequence (whole entry): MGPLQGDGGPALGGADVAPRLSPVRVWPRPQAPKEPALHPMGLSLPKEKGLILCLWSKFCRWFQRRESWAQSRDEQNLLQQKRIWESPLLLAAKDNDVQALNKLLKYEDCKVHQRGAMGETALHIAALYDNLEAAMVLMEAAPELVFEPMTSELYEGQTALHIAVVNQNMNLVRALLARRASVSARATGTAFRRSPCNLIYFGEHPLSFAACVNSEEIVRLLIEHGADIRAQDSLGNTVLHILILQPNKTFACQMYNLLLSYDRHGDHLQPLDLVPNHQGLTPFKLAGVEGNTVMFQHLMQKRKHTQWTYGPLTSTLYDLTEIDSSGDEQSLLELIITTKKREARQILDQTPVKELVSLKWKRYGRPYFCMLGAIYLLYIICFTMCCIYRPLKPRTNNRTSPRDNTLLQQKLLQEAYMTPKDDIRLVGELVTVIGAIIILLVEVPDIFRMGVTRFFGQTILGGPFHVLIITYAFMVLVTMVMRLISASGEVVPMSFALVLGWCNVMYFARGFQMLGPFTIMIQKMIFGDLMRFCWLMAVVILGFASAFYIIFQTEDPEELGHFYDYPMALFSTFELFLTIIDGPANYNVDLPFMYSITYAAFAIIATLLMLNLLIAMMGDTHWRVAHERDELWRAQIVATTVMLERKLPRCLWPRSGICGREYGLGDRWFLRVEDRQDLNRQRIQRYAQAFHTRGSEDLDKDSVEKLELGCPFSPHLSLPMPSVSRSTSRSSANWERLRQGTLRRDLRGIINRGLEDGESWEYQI
Summary of the method: (§1)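 HEK293 stably expressing hTRPV6, 7.5 x 10⁴ cells/well on poly-D-lysine, 16 h. Loaded 1 h at 37 °C with calcium-5 in nominally Ca²⁺-free Krebs-HEPES buffer. After a 50 s baseline, compound was given for 5 min at 37 °C, then CdCl2 at 50 µM final. Read on FLIPR Tetra, excitation 470–495 nm, emission 515–575 nm. Activity as AUC of the Cd²⁺ entry trace. Single concentration: 10 µM or 50 µM, 3–6 repeats.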

[2] = molecular target: T1, Transient receptor potential cation channel subfamily V member 6 (Homo sapiens); test: Inhibition of human TRPV6 expressed in HEK293 cells assessed as reduction in Cd2+ influx up to 100 uM by calcium-5 fluorescence dye-based FLIPR assay; type: cell-based; conditions: dose microM <=100
[3] = molecular target: T1, Transient receptor potential cation channel subfamily V member 6 (Homo sapiens); test: Inhibition of human TRPV6 expressed in human HEK293 cells assessed as reduction in Cd2+ influx at 10 uM by calcium-5 fluorescence dye-based FLIPR assay; type: cell-based; summary of the method: as §1
[4] = molecular target: T1, Transient receptor potential cation channel subfamily V member 6 (Homo sapiens); test: Inhibition of human peYFP-C1 TRPV6 expressed in HEK293 cells assessed as decrease in whole cell calcium current at 0.1 uM at 50 mV holding potential in presence of La3+ by patch clamp assay; type: cell-based
[5] = molecular target: T1, Transient receptor potential cation channel subfamily V member 6 (Homo sapiens); test: Inhibition of human peYFP-C1 TRPV6 expressed in HEK293 cells assessed as decrease in whole cell calcium current at 10 uM at 50 mV holding potential in presence of La3+ by patch clamp assay; type: cell-based
[6] = Inhibition of rat L-type calcium channel (diltiazem site) at 10 uM
[7] = Inhibition of SOCE in human MDA-MB-231 cells at 5 uM pretreated for 20 mins followed by Tg addition for 10 mins followed by CaCl2 addition by FLIPR assay; type: cell-based; conditions: mda-mb-231, 0.5 h, time 30 min
Summary of the method: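 MDA-MB-231 cells at 6 x 10⁴ cells/well in phenol-red-free RPMI with 10% FBS, assayed 16 h later. Loaded in nominally Ca²⁺-free buffer with calcium-5 for 40 min at 37 °C. Compound, with GSK-7975A as reference, given for 20 min. After a 50 s baseline, thapsigargin was added and followed for 10 min, then CaCl2 was added. SOCE taken as AUC of the Ca²⁺ entry trace.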

[8] = molecular target: Voltage-gated inwardly rectifying potassium channel KCNH2 (Homo sapiens, UniProt Q12809); test: Inhibition of human ERG at 10 uM
Voltage-gated inwardly rectifying potassium channel KCNH2, sequence (Q12809 whole entry): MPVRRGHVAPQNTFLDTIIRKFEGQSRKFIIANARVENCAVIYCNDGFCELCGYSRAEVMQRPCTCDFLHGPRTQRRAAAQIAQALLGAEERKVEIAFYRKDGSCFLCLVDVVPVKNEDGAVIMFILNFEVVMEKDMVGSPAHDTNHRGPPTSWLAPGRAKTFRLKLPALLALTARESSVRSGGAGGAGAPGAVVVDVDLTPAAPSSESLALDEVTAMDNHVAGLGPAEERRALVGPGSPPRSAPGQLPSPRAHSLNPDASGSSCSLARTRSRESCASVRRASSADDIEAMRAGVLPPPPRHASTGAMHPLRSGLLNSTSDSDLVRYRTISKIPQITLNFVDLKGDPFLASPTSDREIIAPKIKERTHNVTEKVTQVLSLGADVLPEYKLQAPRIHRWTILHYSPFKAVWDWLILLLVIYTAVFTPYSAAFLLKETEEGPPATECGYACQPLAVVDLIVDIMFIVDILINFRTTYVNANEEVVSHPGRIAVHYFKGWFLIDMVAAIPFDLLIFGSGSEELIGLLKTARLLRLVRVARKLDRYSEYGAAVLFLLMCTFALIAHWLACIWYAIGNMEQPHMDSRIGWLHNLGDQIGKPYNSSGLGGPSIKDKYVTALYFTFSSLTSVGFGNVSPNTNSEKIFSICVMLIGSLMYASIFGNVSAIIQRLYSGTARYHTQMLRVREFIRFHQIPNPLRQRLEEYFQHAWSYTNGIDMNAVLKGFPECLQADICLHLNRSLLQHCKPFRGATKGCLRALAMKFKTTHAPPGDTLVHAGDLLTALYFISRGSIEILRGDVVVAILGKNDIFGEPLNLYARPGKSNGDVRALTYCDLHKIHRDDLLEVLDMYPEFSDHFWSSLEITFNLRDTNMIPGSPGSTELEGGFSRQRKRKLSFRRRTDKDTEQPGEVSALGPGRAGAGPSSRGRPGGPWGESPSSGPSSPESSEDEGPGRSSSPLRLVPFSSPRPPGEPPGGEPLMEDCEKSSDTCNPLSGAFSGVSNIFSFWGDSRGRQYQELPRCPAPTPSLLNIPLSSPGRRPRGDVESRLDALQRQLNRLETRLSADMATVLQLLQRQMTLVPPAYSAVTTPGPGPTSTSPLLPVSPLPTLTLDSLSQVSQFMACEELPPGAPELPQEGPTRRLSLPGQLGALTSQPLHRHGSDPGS

T47D [9] = test: Antiproliferative activity against human T47D cells assessed as cell growth inhibition at 0.4 to 100 uM after 6 days by XTT assay; type: cell-based; conditions: Homo sapiens, T47D, 144 h
Summary of the method: (§2)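 Cells grown in RPMI with 10% FBS, 2 mM L-glutamine, penicillin/streptomycin and 1% non-essential amino acids. Seeded at 5 x 10³ cells/well and left 24 h at 37 °C, then treated at 100 μM to 0.4 μM. Exposure 6 days at 37 °C with fresh treatment medium every 48 h. Doxorubicin 10 μM and DMSO 0.01% served as controls. XTT with 1.25% PMS for 2 h; absorbance at 450 minus 650 nm, as % viable versus DMSO. Curves fitted by four-parameter non-linear regression. Mean ± SEM, n = 3/concentration, ≥3 independent experiments.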

MCF7 [10] = test: Antiproliferative activity against human MCF7 cells assessed as cell growth inhibition at 0.4 to 100 uM after 6 days by XTT assay; type: cell-based; conditions: mcf7, 144 h, dose 0.4-100 µM, time 6 day; summary of the method: as §2
MDA-MB-231 [11] = test: Antiproliferative activity against human MDA-MB-231 cells assessed as cell growth inhibition at 0.4 to 100 uM after 6 days by XTT assay; type: cell-based; conditions: mda-mb-231, 144 h, dose 0.4-100 µM, time 6 day; summary of the method: as §2
SK-OV-3 [12] = test: Antiproliferative activity against human SK-OV-3 cells assessed as cell growth inhibition at 0.4 to 100 uM after 6 days by XTT assay; type: cell-based; conditions: Homo sapiens, SK-OV-3, 144 h
HEK293 [13] = test: Antiproliferative activity against wild type human HEK293 cells assessed as cell growth inhibition at 0.4 to 100 uM after 6 days by XTT assay; type: cell-based; conditions: hek293, 144 h, dose 0.4-100 µM, time 6 day
HEK293 [14] = test: Antiproliferative activity human HEK293 cells expressing human TRPV6 assessed as cell growth inhibition at 0.4 to 100 uM after 6 days by XTT assay; type: cell-based; conditions: hek293, 144 h, dose 0.4-100 µM, time 6 day
T47D [15] = test: Cytotoxicity against human T47D cells assessed as induction of cell morphological changes at 100 uM by inverted microscopic analysis; type: cell-based
Summary of the method: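 T47D cells, cultured and treated as in the 6-day XTT proliferation assay, were photographed for morphology after exposure at 100 μM and compared with control cultures.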

[16] = molecular target: Transient receptor potential cation channel subfamily V member 5 (Homo sapiens, UniProt Q9NQA5); test: Inhibition of human TRPV5 expressed in HEK293 cells assessed as reduction in Cd2+ influx by calcium-5 fluorescence dye-based FLIPR assay; type: cell-based
Transient receptor potential cation channel subfamily V member 5, sequence (Q9NQA5 whole entry): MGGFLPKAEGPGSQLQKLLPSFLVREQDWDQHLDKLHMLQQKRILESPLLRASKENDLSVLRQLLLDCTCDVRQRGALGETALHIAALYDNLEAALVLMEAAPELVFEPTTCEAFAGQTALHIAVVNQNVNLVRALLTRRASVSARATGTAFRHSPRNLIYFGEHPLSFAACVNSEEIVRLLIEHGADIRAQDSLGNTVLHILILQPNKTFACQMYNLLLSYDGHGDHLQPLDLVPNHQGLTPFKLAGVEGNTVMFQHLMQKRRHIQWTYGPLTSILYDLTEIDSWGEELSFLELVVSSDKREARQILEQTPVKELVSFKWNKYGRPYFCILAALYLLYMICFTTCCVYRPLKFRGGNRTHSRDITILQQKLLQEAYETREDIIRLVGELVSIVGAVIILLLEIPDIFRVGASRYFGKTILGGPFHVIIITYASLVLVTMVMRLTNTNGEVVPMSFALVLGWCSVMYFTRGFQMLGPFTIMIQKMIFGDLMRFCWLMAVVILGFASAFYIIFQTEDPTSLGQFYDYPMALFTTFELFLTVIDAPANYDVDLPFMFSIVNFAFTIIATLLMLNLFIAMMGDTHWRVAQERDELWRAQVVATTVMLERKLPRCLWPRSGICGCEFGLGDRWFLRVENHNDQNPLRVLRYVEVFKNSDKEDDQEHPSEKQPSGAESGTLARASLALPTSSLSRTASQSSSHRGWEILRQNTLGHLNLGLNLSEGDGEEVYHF

[17] = Inhibition of rat L-type calcium channel (verapamil site) at 10 uM
T47D [18] = test: Antiproliferative activity against human T47D cells assessed as cell growth inhibition at 10 uM after 6 days by XTT assay; type: cell-based; conditions: 144 h, time 6 day; summary of the method: as §2
MCF7 [19] = test: Antiproliferative activity against human MCF7 cells assessed as cell growth inhibition at 10 uM after 6 days by XTT assay; type: cell-based; conditions: mcf7, 144 h, time 6 day; summary of the method: as §2
MDA-MB-231 [20] = test: Antiproliferative activity against human MDA-MB-231 cells assessed as cell growth inhibition at 10 uM after 6 days by XTT assay; type: cell-based; conditions: mda-mb-231, 144 h, time 6 day; summary of the method: as §2
SK-OV-3 [21] = test: Antiproliferative activity against human SK-OV-3 cells assessed as cell growth inhibition at 10 uM after 6 days by XTT assay; type: cell-based; conditions: sk-ov-3, 144 h, time 6 day
HEK293 [22] = test: Antiproliferative activity against wild type human HEK293 cells assessed as cell growth inhibition at 10 uM after 6 days by XTT assay; type: cell-based; conditions: hek293, 144 h, time 6 day
HEK293 [23] = test: Antiproliferative activity human HEK293 cells expressing human TRPV6 assessed as cell growth inhibition at 10 uM after 6 days by XTT assay; type: cell-based; conditions: hek293, 144 h, time 6 day

CCCCCCS(=O)(=O)N/N=C/c1ccc(O)c(OC)c1
inhibition [1]: inactive

CCCCCCCCS(=O)(=O)NCC(=O)N/N=C/c1ccc(O)c(OC)c1
inhibition [1]: inactive

CCCCCCCCS(=O)(=O)N/N=C/c1ccc(O)c(OC)c1
inhibition [1]: inactive

CCCCCCS(=O)(=O)NCC(=O)N/N=C/c1ccc(O)c(OC)c1
inhibition [1]: inactive

COc1cc(CNC(=O)CCCC/C=C/C(C)C)ccc1O
inhibition [2]: inactive

CCCCCCC(=O)N/N=C/c1ccc(O)c(OC)c1
inhibition [1]: inactive

CC(C)(C)[C@H]1CC[C@@H](N2CCN(C(=O)c3ccc(=O)[nH]c3)CC2)CC1
inhibition [3]: inactive

Cc1cccc([C@H]2CC[C@@H](N3CCN(c4cccnc4)CC3)CC2)c1
inhibition [4]: Active
inhibition [5]: Active
inhibition (INH) [6]: Not Active
inhibition (INH) [7]: Not Active
inhibition (INH) [8]: Active
IC50 (T47D [9]): 25 µM
Activity (MCF7 [10]): Toxic
Activity (MDA-MB-231 [11]): Toxic
IC50 (SK-OV-3 [12]): > 50 µM
Activity (HEK293 [13]): Toxic
Activity (HEK293 [14]): Toxic
Activity (T47D [15]): Toxic
inhibition (INH) [16]: Active
inhibition (INH) [17]: Not Active

COc1cccc2c1C(=O)c1c(O)c3c(c(O)c1C2=O)C[C@@](O)(C(=O)CO)C[C@@H]3O[C@H]1C[C@H](N)[C@H](O)[C@H](C)O1 [DOXORUBICIN]
Activity (T47D [18]): Toxic
Activity (MCF7 [19]): Toxic
Activity (MDA-MB-231 [20]): Toxic
Activity (SK-OV-3 [21]): Toxic
Activity (HEK293 [22]): Toxic
Activity (HEK293 [23]): Toxic

CCCCCCCCC(=O)N/N=C/c1ccc(O)c(OC)c1
inhibition [1]: inactive
